The record followed here is ChEMBL document CHEMBL1143502, “Fluorescent metal ion indicators based on benzoannelated crown systems: a green fluorescent indicator for intracellular sodium ions” (Bioorg Med Chem Lett, 2005).

The Kd is a measure of binding affinity in units of concentration.

Holding throughout (assay type): functional
A short description of assay [1]: The in vitro binding constant in presence of K+ was reported. An outline of the steps: (§1)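 Fluorescence titration in pH 7.0 buffer series (50 mM MOPS, pH set with tetramethylammonium hydroxide) containing 0–1000 mM of the monovalent cation (Li+, Na+, K+ or Rb+) at 20 °C. Kd (mM) was taken from the intensity change with cation concentration, alongside the response S = I[bound]/I[free].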

Assay [2] is described as follows: The in vitro binding constant in presence of Rb+ was reported. An outline of the steps: as §1
Assay [3] can be described thus: The in vitro binding constant in presence of Li+ was reported. An outline of the steps:
as §1

For `COC(=O)CN1CCOCCOCCOCCOc2cc(-c3c4ccc(=[N+](C)C)cc-4oc4cc(N(C)C)ccc34)ccc21`, the Kd in assay [1] came out at 254 mM.
For the compound `COC(=O)CN1CCOCCOCCOCCOc2cc(-c3c4cc(F)c(=O)cc-4oc4cc(O)c(F)cc34)ccc21`, the Kd in assay [2] was found to be 319 mM; in assay [3] it was 142 mM; in assay [1] it was 291 mM.
The corresponding values for `COC(=O)CN1CCOCCOCCOCCOc2cc(NC(=O)c3ccc(-c4c5cc(F)c(=O)cc-5oc5cc(O)c(F)cc45)c(C(=O)O)c3)ccc21` are 157 mM, 65 mM and 144 mM.
As for `COCCN1CCOCCOCCOCCOc2cc(-c3c4cc(F)c(=O)cc-4oc4cc(O)c(F)cc34)ccc21`, the Kd in assay [1] was found to be 269 mM.
As for `COC(=O)CN1CCOCCOCCOCCOc2cc(C3=C4C(C)=CC(C)=[N+]4[B-](F)(F)n4c(C)cc(C)c43)ccc21`, the dissociation constant Kd in assay [1] turned out to be 170 mM.
Regarding `COC(=O)CN1CCOCCOCCOCCOCCOc2cc(-c3c4cc(F)c(=O)cc-4oc4cc(O)c(F)cc34)ccc21`, the figures for the Kd in assay [2] and in assay [1] were 25 mM and 11 mM, respectively.
For `COC(=O)CN1CCOCCOCCOc2cc(-c3c4cc(F)c(=O)cc-4oc4cc(O)c(F)cc34)ccc21`, the Kd in assay [2] worked out at 376 mM; in assay [3], 438 mM; in assay [1] it was 978 mM.
